Here are results for 22 molecules from ChEMBL document CHEMBL1130165 (J Med Chem, 1997).

Data set [1] can be described thus: Aqueous solubility was determined. The format is physicochemical. The following applies: aqueous medium (not further specified).
Data set [2] in a line: Ratio of solubility to that of paclitaxel solubility. The format is ADME.
The test system of another data set is B16. Nature of the data set: Ratio of ED50 of compound to that of ED50 of paclitaxel; ED50 expressed as concentration which produces 50% inhibition of proliferation of B16 melanoma cells after 40h incubation. The format is functional, Mus musculus. The gist of the method: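 B16 melanoma cells were incubated with compound for 40 h. Each value is expressed as a ratio to the paclitaxel ED50.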

The target in data set [3] is Tubulin beta-1 chain (Homo sapiens) (UniProt Q9H4B7). In words: Ratio of ED50 of compound to that of ED50 of paclitaxel; ED50 expressed as concentration which causes polymerization of 50% of the tubulin in microtubule assembly assay (in vitro). The format is functional. The gist of the method:
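In vitro microtubule assembly assay. […] Each compound's ED50 is expressed as a ratio to the paclitaxel ED50.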

Data set [4] in a line: Ratio of solubility to that of paclitaxel solubility; range 17-20. The format is ADME.
The nature of data set [5]: Aqueous solubility was determined; range 5-6. The format is physicochemical. Particulars: aqueous medium (not further specified).
Data set [6] can be described thus: Ratio of solubility to that of paclitaxel solubility; range 23-28. The format is ADME.
Data set [7] in a line: Aqueous solubility was determined; range 6.8-8.4. The format is physicochemical. The following applies: aqueous medium (not further specified).

Converted amounts (≈) assume the structure as drawn.

Tubulin beta-1 chain (Homo sapiens), sequence (Q9H4B7 whole entry): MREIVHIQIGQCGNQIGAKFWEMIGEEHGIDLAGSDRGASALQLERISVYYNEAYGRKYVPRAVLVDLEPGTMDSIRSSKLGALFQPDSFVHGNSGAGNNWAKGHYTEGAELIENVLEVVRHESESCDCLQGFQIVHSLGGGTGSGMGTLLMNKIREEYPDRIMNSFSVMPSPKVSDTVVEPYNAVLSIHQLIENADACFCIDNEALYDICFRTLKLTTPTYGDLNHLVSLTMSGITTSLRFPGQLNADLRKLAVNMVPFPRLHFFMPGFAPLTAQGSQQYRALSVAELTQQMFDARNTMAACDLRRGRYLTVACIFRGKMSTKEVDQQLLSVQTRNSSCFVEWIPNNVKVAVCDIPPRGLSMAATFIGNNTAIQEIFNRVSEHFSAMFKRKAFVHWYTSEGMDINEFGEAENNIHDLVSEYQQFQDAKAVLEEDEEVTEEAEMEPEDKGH

With `CC(=O)O[C@@]12COC1C[C@H](O)[C@@]1(C)C(=O)[C@H](O)C3=C(C)[C@@H](OC(=O)[C@H](O)[C@@H](NC(=O)/C=C/c4cccs4)C(C)(C)C)C[C@@](O)([C@@H](OC(=O)c4ccccc4)[C@@H]12)C3(C)C` (some centres undefined), the solubility in data set [1] is 1 µg/mL (≈ 1.21 µM).
Consider `CC(=O)O[C@@]12COC1C[C@H](O)[C@@]1(C)C(=O)[C@H](O)C3=C(C)[C@@H](OC(=O)[C@H](O)[C@@H](NC(=O)C4CCC4)C(C)(C)C)C[C@@](O)([C@@H](OC(=O)c4ccccc4)[C@@H]12)C3(C)C` (some centres undefined), for which the Ratio in data set [2] was 80. The ED50 ratio in the data set on B16 was 3. Also, the solubility in data set [1] is 24 µg/mL (≈ 31.2 µM).
Take `CC(=O)O[C@@]12COC1C[C@H](O)[C@@]1(C)C(=O)[C@H](O)C3=C(C)[C@@H](OC(=O)[C@H](O)[C@@H](NC(=O)c4ccoc4)C(C)(C)C)C[C@@](O)([C@@H](OC(=O)c4ccccc4)[C@@H]12)C3(C)C` (some centres undefined): the ED50 ratio in data set [3] came to 1.6; with B16 it was 2.3.
In the case of `CC(=O)O[C@@]12CO[C@@H]1C[C@H](O)[C@@]1(C)C(=O)[C@H](O)C3=C(C)[C@@H](OC(=O)[C@H](O)[C@@H](NC(=O)OC(C)(C)C)c4ccccc4)C[C@@](O)([C@@H](OC(=O)c4ccccc4)[C@H]21)C3(C)C.O.O.O` [DOCETAXEL], the Ratio in data set [4] was 20. Moreover, the figures for the ED50 ratio (in data set [3]; in the data set with B16) were 0.45 and 0.41, respectively. In data set [5], the concentration in solution (solubility) was 6 µg/mL.
With `CC(=O)O[C@@]12COC1C[C@H](O)[C@@]1(C)C(=O)[C@H](O)C3=C(C)[C@@H](OC(=O)[C@H](O)[C@@H](NC(=O)C4CCCCC4)C(C)(C)C)C[C@@](O)([C@@H](OC(=O)c4ccccc4)[C@@H]12)C3(C)C` (some centres undefined), in data set [2], the Ratio came out at 150. Further, the ED50 ratio in the data set on B16 was 3.8. The molecule further had a solubility in data set [1] of 45 µg/mL (≈ 56.4 µM).
In the case of `CC(=O)O[C@@]12COC1C[C@H](O)[C@@]1(C)C(=O)[C@H](O)C3=C(C)[C@@H](OC(=O)[C@H](O)[C@@H](NC(=O)c4cccs4)C(C)(C)C)C[C@@](O)([C@@H](OC(=O)c4ccccc4)[C@@H]12)C3(C)C` (some centres undefined), the ED50 ratio was 0.42 in data set [3] and 0.53 with B16. Also, the Ratio in data set [6] was determined as 28. This molecule also came in with a solubility in data set [7] of 8.4 µg/mL (≈ 10.5 µM).
Take `CCCCCCOC(=O)N[C@H]([C@@H](O)C(=O)O[C@H]1C[C@@]2(O)[C@@H](OC(=O)c3ccccc3)[C@H]3[C@](C)(C(=O)[C@H](O)C(=C1C)C2(C)C)[C@@H](O)CC1OC[C@]13OC(C)=O)C(C)(C)C` (some centres undefined): the figures for the ED50 ratio (in data set [3]; in the data set with B16) were 2.3 and 12, respectively.
For the molecule `CC(=O)O[C@@]12COC1C[C@H](O)[C@@]1(C)C(=O)[C@H](O)C3=C(C)[C@@H](OC(=O)[C@H](O)[C@@H](NC(=O)C4CC4)C(C)(C)C)C[C@@](O)([C@@H](OC(=O)c4ccccc4)[C@@H]12)C3(C)C` (some centres undefined), the Ratio in data set [2] came to 150. Besides, the ED50 ratio in the data set on B16 was 2.1. For the same molecule, in data set [1], the solubility is 45 µg/mL (≈ 59.5 µM).
For the molecule `CC(=O)O[C@@]12COC1C[C@H](O)[C@@]1(C)C(=O)[C@H](O)C3=C(C)[C@@H](OC(=O)[C@H](O)[C@@H](NC(=O)c4sccc4C)C(C)(C)C)C[C@@](O)([C@@H](OC(=O)c4ccccc4)[C@@H]12)C3(C)C` (some centres undefined), the ED50 ratio was determined as 1.4 in data set [3] and 1.3 in the data set on B16.
Take `CC(=O)O[C@@]12COC1C[C@H](O)[C@@]1(C)C(=O)[C@H](O)C3=C(C)[C@@H](OC(=O)[C@H](O)[C@@H](NC(=O)c4ccccc4)C(C)(C)C)C[C@@](O)([C@@H](OC(=O)c4ccccc4)[C@@H]12)C3(C)C` (some centres undefined) [BUTITAXEL]: in data set [2], the Ratio stood at 9.3. Also, in the data set on B16, the ED50 ratio is reported as 7.5. The molecule also gave a solubility in data set [1] of 2.8 µg/mL (≈ 3.54 µM).
Take `CC(=O)O[C@H]1C(=O)[C@@]2(C)[C@H]([C@H](OC(=O)c3ccccc3)[C@]3(O)C[C@H](OC(=O)[C@H](O)[C@@H](NC(=O)c4ccccc4)c4ccccc4)C(C)=C1C3(C)C)[C@]1(OC(C)=O)CO[C@@H]1C[C@@H]2O` [PACLITAXEL]: the Ratio in data set [2] is recorded as 1. The ED50 ratio in the data set on B16 worked out at 1.
Regarding `CC(=O)O[C@@]12COC1C[C@H](O)[C@@]1(C)C(=O)[C@H](O)C3=C(C)[C@@H](OC(=O)[C@H](O)[C@@H](NC(=O)OC(C)(C)C)C(C)(C)C)C[C@@](O)([C@@H](OC(=O)c4ccccc4)[C@@H]12)C3(C)C` (some centres undefined), the Ratio in data set [2] came to 110. The ED50 ratio with B16 was 0.4. In data set [1], this molecule yielded a solubility of 33 µg/mL (≈ 41.9 µM).
For the molecule `CC(=O)O[C@@]12COC1C[C@H](O)[C@@]1(C)C(=O)[C@H](O)C3=C(C)[C@@H](OC(=O)[C@H](O)[C@@H](NC(=O)c4cccn4C)C(C)(C)C)C[C@@](O)([C@@H](OC(=O)c4ccccc4)[C@@H]12)C3(C)C` (some centres undefined), in data set [2], the Ratio was found to be 1.8. In the data set on B16, the ED50 ratio is listed as 1.2. Moreover, the concentration in solution in data set [1] (solubility) came to 0.5 µg/mL (≈ 0.629 µM).
Turning to `CC(=O)O[C@@]12COC1C[C@H](O)[C@@]1(C)C(=O)[C@H](O)C3=C(C)[C@@H](OC(=O)[C@H](O)[C@@H](NC(=O)C4CCCC4)C(C)(C)C)C[C@@](O)([C@@H](OC(=O)c4ccccc4)[C@@H]12)C3(C)C` (some centres undefined), the ED50 ratio in data set [3] is 1.5; with B16 it was 1.4.
In the case of `CC(=O)O[C@@]12COC1C[C@H](O)[C@@]1(C)C(=O)[C@H](O)C3=C(C)[C@@H](OC(=O)[C@H](O)[C@@H](NC(=O)c4ccco4)C(C)(C)C)C[C@@](O)([C@@H](OC(=O)c4ccccc4)[C@@H]12)C3(C)C` (some centres undefined), the Ratio in data set [2] is given as 73. Also, the ED50 ratio in the data set with B16 is on record as 2.1. Also, the concentration in solution in data set [1] (solubility) came to 22 µg/mL (≈ 28.1 µM).
On to `CC(=O)O[C@@]12COC1C[C@H](O)[C@@]1(C)C(=O)[C@H](O)C3=C(C)[C@@H](OC(=O)[C@H](O)[C@@H](NC(=O)c4ccsc4)C(C)(C)C)C[C@@](O)([C@@H](OC(=O)c4ccccc4)[C@@H]12)C3(C)C` (some centres undefined), for which the Ratio in data set [2] is on record as 16. The ED50 ratio in the data set with B16 is given as 1.2. In data set [1], this molecule yielded a solubility of 4.7 µg/mL (≈ 5.89 µM).
As to `CCCOC(=O)N[C@H]([C@@H](O)C(=O)O[C@H]1C[C@@]2(O)[C@@H](OC(=O)c3ccccc3)[C@H]3[C@](C)(C(=O)[C@H](O)C(=C1C)C2(C)C)[C@@H](O)CC1OC[C@]13OC(C)=O)C(C)(C)C` (some centres undefined), the results for the ED50 ratio (in data set [3]; in the data set on B16) were 1.7 and 1.5, respectively.
Turning to `CCC(CC)C(=O)N[C@H]([C@@H](O)C(=O)O[C@H]1C[C@@]2(O)[C@@H](OC(=O)c3ccccc3)[C@H]3[C@](C)(C(=O)[C@H](O)C(=C1C)C2(C)C)[C@@H](O)CC1OC[C@]13OC(C)=O)C(C)(C)C` (some centres undefined), the ED50 ratio is 1.7 in data set [3] and 26 with B16.
For the molecule `CC(=O)O[C@@]12COC1C[C@H](O)[C@@]1(C)C(=O)[C@H](O)C3=C(C)[C@@H](OC(=O)[C@H](O)[C@@H](NC(=O)Cc4cccs4)C(C)(C)C)C[C@@](O)([C@@H](OC(=O)c4ccccc4)[C@@H]12)C3(C)C` (some centres undefined), the Ratio in data set [2] came out at 23. In addition, in the data set with B16, the ED50 ratio is 3.3. The same molecule displayed a solubility in data set [1] of 6.7 µg/mL (≈ 8.25 µM).
The matching figures for `CC(=O)O[C@@]12COC1C[C@H](O)[C@@]1(C)C(=O)[C@H](O)C3=C(C)[C@@H](OC(=O)[C@H](O)[C@@H](NC(=O)c4ccc(C)s4)C(C)(C)C)C[C@@](O)([C@@H](OC(=O)c4ccccc4)[C@@H]12)C3(C)C` (some centres undefined): 13, 32 and 4 µg/mL (≈ 4.93 µM).
The like results for `CCOC(=O)N[C@H]([C@@H](O)C(=O)O[C@H]1C[C@@]2(O)[C@@H](OC(=O)c3ccccc3)[C@H]3[C@](C)(C(=O)[C@H](O)C(=C1C)C2(C)C)[C@@H](O)CC1OC[C@]13OC(C)=O)C(C)(C)C` (some centres undefined) were, in that order, 32, 3.4 and 9.7 µg/mL (≈ 12.8 µM).
The like results for `CC(=O)O[C@@]12COC1C[C@H](O)[C@@]1(C)C(=O)[C@H](O)C3=C(C)[C@@H](OC(=O)[C@H](O)[C@@H](NC(=O)OC(C)C)C(C)(C)C)C[C@@](O)([C@@H](OC(=O)c4ccccc4)[C@@H]12)C3(C)C` (some centres undefined) were, in that order, 1.7, 1.2 and 0.5 µg/mL (≈ 0.646 µM).
